How the values were obtained:
[1] = molecular target: T1, Substance-K receptor (Oryctolagus cuniculus) (UniProt P79218); assay: Antagonist activity at NK2 receptor in rabbit pulmonary artery assessed as effect on neurokinin A-induced mechanical activity; format: functional; conditions: filed as antagonist
T1 sequence (whole entry): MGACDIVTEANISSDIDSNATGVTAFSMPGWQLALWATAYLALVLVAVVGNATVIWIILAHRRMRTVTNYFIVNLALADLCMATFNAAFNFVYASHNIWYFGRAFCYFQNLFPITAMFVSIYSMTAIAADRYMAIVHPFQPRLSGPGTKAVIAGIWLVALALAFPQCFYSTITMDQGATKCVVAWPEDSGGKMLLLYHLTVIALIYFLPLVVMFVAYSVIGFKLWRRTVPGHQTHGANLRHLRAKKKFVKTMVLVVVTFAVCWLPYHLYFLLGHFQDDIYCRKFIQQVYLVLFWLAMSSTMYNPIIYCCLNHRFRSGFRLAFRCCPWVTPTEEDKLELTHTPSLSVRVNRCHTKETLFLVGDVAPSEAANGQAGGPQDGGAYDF
In short: (§1)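 Isolated smooth muscle strips were held in oxygenated (96% O2/4% CO2) Krebs–Henseleit at NaCl 119, NaHCO3 25, KH2PO4 1.2, MgSO4 1.5, CaCl2 2.5, KCl 4.7 and glucose 11 mM. Cumulative agonist concentration–response curves were run after 15 min antagonist incubation. pKB = log(dose ratio − 1) − log[antagonist], as the mean of individual values.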

[2] = molecular target: T2, Substance-K receptor (Rattus norvegicus) (UniProt P16610); assay: Antagonist activity at NK2 receptor in rat urinary bladder assessed as effect on beta-Ala8]NKA(4-10)-induced mechanical activity; format: functional; conditions: filed as antagonist; in short: as §1
T2 sequence (whole entry): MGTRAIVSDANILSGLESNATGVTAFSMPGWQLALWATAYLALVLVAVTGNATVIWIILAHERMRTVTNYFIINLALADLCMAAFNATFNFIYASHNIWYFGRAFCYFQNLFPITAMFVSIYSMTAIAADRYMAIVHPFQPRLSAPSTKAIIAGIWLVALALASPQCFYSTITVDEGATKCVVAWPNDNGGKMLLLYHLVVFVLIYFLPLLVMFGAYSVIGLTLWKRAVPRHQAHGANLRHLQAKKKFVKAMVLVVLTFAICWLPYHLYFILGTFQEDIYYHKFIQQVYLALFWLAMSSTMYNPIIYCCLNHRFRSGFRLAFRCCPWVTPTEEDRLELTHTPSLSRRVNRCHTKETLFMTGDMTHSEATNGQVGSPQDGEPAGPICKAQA

Substance-K receptor = molecular target: T3, Substance-K receptor (Homo sapiens, UniProt P21452); assay: Displacement of [125I]neurokinin A from human NK2 receptor expressed in CHOK1 cells; format: cell-based, CHO-K1
T3 sequence (P21452 whole entry): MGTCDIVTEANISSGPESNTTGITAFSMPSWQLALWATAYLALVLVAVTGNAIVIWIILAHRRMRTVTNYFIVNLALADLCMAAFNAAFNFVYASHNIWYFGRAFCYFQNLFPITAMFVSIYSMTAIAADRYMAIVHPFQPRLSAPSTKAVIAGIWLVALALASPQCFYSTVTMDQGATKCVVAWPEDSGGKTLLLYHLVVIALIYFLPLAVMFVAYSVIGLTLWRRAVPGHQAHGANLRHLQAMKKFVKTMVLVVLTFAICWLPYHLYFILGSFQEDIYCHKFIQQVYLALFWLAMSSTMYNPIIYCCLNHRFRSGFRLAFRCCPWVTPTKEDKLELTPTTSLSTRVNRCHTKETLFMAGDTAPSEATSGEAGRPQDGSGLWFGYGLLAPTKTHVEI
In short: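 Competition binding was run on membranes of cells stably transfected with the human receptor: U-373MG for NK-1, CHO-K1 for NK-2 and NK-3. NK-1 used [3H][Sar9]SP sulfone at 1.2 nM. Affinity is given as pKi (−log Ki).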

SMILES	pKb [1]	pKb [2]	Ki (Substance-K receptor)
N[C@H]1CC(=O)NC[C@@H](Cc2ccccc2)NC(=O)[C@H](Cc2ccccc2)NC(=O)[C@H](Cc2c[nH]c3ccccc23)NC1=O	7.7	–	–
O=C1C[C@@H](NC(=O)CN2CC[S+]([O-])CC2)C(=O)NC[C@@H](Cc2ccccc2)NC(=O)[C@H](Cc2ccccc2)NC(=O)[C@H](Cc2c[nH]c3ccccc23)N1	–	8.7	316 pM (antagonist)
O=C1C[C@@H](NC2CCS(=O)(=O)CC2)C(=O)NC[C@@H](Cc2ccccc2)NC(=O)[C@H](Cc2ccccc2)NC(=O)[C@H](Cc2c[nH]c3ccccc23)N1	–	9.3	158 pM (antagonist)
O=C1C[C@@H](N2CCC(N3CCOCC3)CC2)C(=O)NC[C@@H](Cc2ccccc2)NC(=O)[C@H](Cc2ccccc2)NC(=O)[C@H](Cc2c[nH]c3ccccc23)N1	–	8.9	200 pM (antagonist)
CS(=O)(=O)N1CCC(N[C@@H]2CC(=O)N[C@@H](Cc3c[nH]c4ccccc34)C(=O)N[C@@H](Cc3ccccc3)C(=O)N[C@H](Cc3ccccc3)CNC2=O)CC1	–	9.5	63.1 pM (antagonist)
O=C1C[C@@H](NC[C@H](O)[C@@H](O)[C@H](O[C@@H]2O[C@H](CO)[C@H](O)[C@H](O)[C@H]2O)[C@H](O)CO)C(=O)NC[C@@H](Cc2ccccc2)NC(=O)[C@H](Cc2ccccc2)NC(=O)[C@H](Cc2c[nH]c3ccccc23)N1	–	8.2	1260 pM (antagonist)
NC1CCN([C@@H]2CC(=O)N[C@@H](Cc3c[nH]c4ccccc34)C(=O)N[C@@H](Cc3ccccc3)C(=O)N[C@H](Cc3ccccc3)CNC2=O)CC1	–	8.5	5010 pM (antagonist)
O=C1C[C@@H](NC[C@H](O)[C@@H](O)[C@H](O)[C@H](O)CO)C(=O)NC[C@@H](Cc2ccccc2)NC(=O)[C@H](Cc2ccccc2)NC(=O)[C@H](Cc2c[nH]c3ccccc23)N1	–	8.8	398 pM (antagonist)
CN1CCN(CC(=O)N[C@@H]2CC(=O)N[C@@H](Cc3c[nH]c4ccccc34)C(=O)N[C@@H](Cc3ccccc3)C(=O)N[C@H](Cc3ccccc3)CNC2=O)CC1	–	8.5	1580 pM (antagonist)
CN1CCC(N[C@@H]2CC(=O)N[C@@H](Cc3c[nH]c4ccccc34)C(=O)N[C@@H](Cc3ccccc3)C(=O)N[C@H](Cc3ccccc3)CNC2=O)CC1	–	9	200 pM (antagonist)
O=C1C[C@@H](NC2CC[S+]([O-])CC2)C(=O)NC[C@@H](Cc2ccccc2)NC(=O)[C@H](Cc2ccccc2)NC(=O)[C@H](Cc2c[nH]c3ccccc23)N1 (stereo partly specified)	–	9.1	25.1 pM (antagonist)
CN1CCN([C@@H]2CC(=O)N[C@@H](Cc3c[nH]c4ccccc34)C(=O)N[C@@H](Cc3ccccc3)C(=O)N[C@H](Cc3ccccc3)CNC2=O)CC1	–	9.2	398 pM (antagonist)
O=C1C[C@@H](NC(=O)CN2CCC(O)CC2)C(=O)NC[C@@H](Cc2ccccc2)NC(=O)[C@H](Cc2ccccc2)NC(=O)[C@H](Cc2c[nH]c3ccccc23)N1	–	9.1	126 pM (antagonist)
O=C1C[C@H](NC2CCOCC2)C(=O)N[C@@H](Cc2c[nH]c3ccccc23)C(=O)N[C@@H](Cc2ccccc2)C(=O)N[C@H](Cc2ccccc2)CN1	–	7.8	6310 pM (antagonist)
CC(=O)N1CCN([C@@H]2CC(=O)N[C@@H](Cc3c[nH]c4ccccc34)C(=O)N[C@@H](Cc3ccccc3)C(=O)N[C@H](Cc3ccccc3)CNC2=O)CC1	–	9.6	126 pM (antagonist)
O=C1C[C@@H](NC2CCSCC2)C(=O)NC[C@@H](Cc2ccccc2)NC(=O)[C@H](Cc2ccccc2)NC(=O)[C@H](Cc2c[nH]c3ccccc23)N1	–	7.8	100 pM (antagonist)

SMILES	pKb [1]	pKb [2]	Ki (Substance-K receptor)
O=C1C[C@@H](N2CCC(N3CCCCC3)CC2)C(=O)NC[C@@H](Cc2ccccc2)NC(=O)[C@H](Cc2ccccc2)NC(=O)[C@H](Cc2c[nH]c3ccccc23)N1	–	8.9	200 pM (antagonist)
CC(=O)N[C@H]1[C@H](NC(=O)CCC(=O)N[C@@H]2CC(=O)N[C@@H](Cc3c[nH]c4ccccc34)C(=O)N[C@@H](Cc3ccccc3)C(=O)N[C@H](Cc3ccccc3)CNC2=O)O[C@H](CO)C(O)[C@@H]1O (single isomer, unassigned)	–	7.6	1580 pM (antagonist)
O=C1C[C@@H](NC2CCOCC2)C(=O)N[C@@H](Cc2c[nH]c3ccccc23)C(=O)N[C@@H](Cc2ccccc2)C(=O)N[C@H](Cc2ccccc2)CN1	–	7.4	7940 pM (antagonist)
NS(=O)(=O)N1CCC(N[C@@H]2CC(=O)N[C@@H](Cc3c[nH]c4ccccc34)C(=O)N[C@@H](Cc3ccccc3)C(=O)N[C@H](Cc3ccccc3)CNC2=O)CC1	–	9.5	50.1 pM (antagonist)
O=C1C[C@@H](NC(=O)CN2CCC[C@H]2CO)C(=O)NC[C@@H](Cc2ccccc2)NC(=O)[C@H](Cc2ccccc2)NC(=O)[C@H](Cc2c[nH]c3ccccc23)N1	–	8.9	316 pM (antagonist)
CC(=O)N[C@@H]1[C@@H](O)[C@H](O)[C@@H](CO)O[C@H]1NC(=O)C[C@H](NC(C)=O)C(=O)N[C@@H]1CC(=O)N[C@@H](Cc2c[nH]c3ccccc23)C(=O)N[C@@H](Cc2ccccc2)C(=O)N[C@H](Cc2ccccc2)CNC1=O	–	7.7	25100 pM (antagonist)
O=C1CCC(=O)N[C@@H](Cc2c[nH]c3ccccc23)C(=O)N[C@@H](Cc2ccccc2)C(=O)N[C@H](Cc2ccccc2)CN1	–	8.3	–
NC(=O)C1CCN(CC(=O)N[C@@H]2CC(=O)N[C@@H](Cc3c[nH]c4ccccc34)C(=O)N[C@@H](Cc3ccccc3)C(=O)N[C@H](Cc3ccccc3)CNC2=O)CC1	–	9.2	501 pM (antagonist)
CN(C1CCOCC1)[C@@H]1CC(=O)N[C@@H](Cc2c[nH]c3ccccc23)C(=O)N[C@@H](Cc2ccccc2)C(=O)N[C@H](Cc2ccccc2)CNC1=O	–	8.8	158 pM (antagonist)
O=C1C[C@@H](NC(=O)CN2CCOCC2)C(=O)NC[C@@H](Cc2ccccc2)NC(=O)[C@H](Cc2ccccc2)NC(=O)[C@H](Cc2c[nH]c3ccccc23)N1	–	8.5	–
CC(=O)N[C@@H](CN[C@@H]1CC(=O)N[C@@H](Cc2c[nH]c3ccccc23)C(=O)N[C@@H](Cc2ccccc2)C(=O)N[C@H](Cc2ccccc2)CNC1=O)[C@@H](O)[C@H](O)[C@H](O)CO	–	8.1	2000 pM (antagonist)
O=C1C[C@@H](NC(=O)CN2CCC(N3CC[S+]([O-])CC3)CC2)C(=O)NC[C@@H](Cc2ccccc2)NC(=O)[C@H](Cc2ccccc2)NC(=O)[C@H](Cc2c[nH]c3ccccc23)N1	–	9	251 pM (antagonist)
O=C1CC(NC(=O)[C@@H](O)[C@H](O)[C@@H](O[C@@H]2O[C@H](CO)[C@H](O)[C@H](O)[C@H]2O)[C@@H](O)CO)C(=O)NC[C@@H](Cc2ccccc2)NC(=O)[C@H](Cc2ccccc2)NC(=O)[C@H](Cc2c[nH]c3ccccc23)N1 (stereo partly specified)	–	8.7	3980 pM (antagonist)
O=C1C[C@@H](NC[C@H](O)[C@H](O)[C@@H](O[C@H]2O[C@H](CO)[C@@H](O[C@@H]3O[C@@H](CO)[C@H](O)[C@@H](O)[C@@H]3O)[C@H](O)[C@H]2O)[C@H](O)CO)C(=O)NC[C@@H](Cc2ccccc2)NC(=O)[C@H](Cc2ccccc2)NC(=O)[C@H](Cc2c[nH]c3ccccc23)N1	–	8.5	501 pM (antagonist)
CS(=O)(=O)N1CCN([C@@H]2CC(=O)N[C@@H](Cc3c[nH]c4ccccc34)C(=O)N[C@@H](Cc3ccccc3)C(=O)N[C@H](Cc3ccccc3)CNC2=O)CC1	–	9.3	3160 pM (antagonist)
O=C1C[C@@H](NC[C@H](O)[C@@H](O)[C@@H](O[C@H]2O[C@H](CO)[C@@H](O)[C@H](O)[C@H]2O)[C@H](O)CO)C(=O)NC[C@@H](Cc2ccccc2)NC(=O)[C@H](Cc2ccccc2)NC(=O)[C@H](Cc2c[nH]c3ccccc23)N1	–	8.5	631 pM (antagonist)
